From ChEMBL document CHEMBL2169858, “Design and synthesis of indomethacin analogues that inhibit P-glycoprotein and/or multidrug resistant protein without COX inhibitory activity” (J Med Chem, 2012)
Several values for one entry are separate records, joined by “and”; a condition that tells them apart may be missing. Equal values may be shown once.

What was measured:
[1] = target: T1, Prostaglandin G/H synthase 1 (Ovis aries, UniProt P05979); experiment: Inhibition of ovine COX1 by colorimetric assay
T1 sequence (P05979 whole entry): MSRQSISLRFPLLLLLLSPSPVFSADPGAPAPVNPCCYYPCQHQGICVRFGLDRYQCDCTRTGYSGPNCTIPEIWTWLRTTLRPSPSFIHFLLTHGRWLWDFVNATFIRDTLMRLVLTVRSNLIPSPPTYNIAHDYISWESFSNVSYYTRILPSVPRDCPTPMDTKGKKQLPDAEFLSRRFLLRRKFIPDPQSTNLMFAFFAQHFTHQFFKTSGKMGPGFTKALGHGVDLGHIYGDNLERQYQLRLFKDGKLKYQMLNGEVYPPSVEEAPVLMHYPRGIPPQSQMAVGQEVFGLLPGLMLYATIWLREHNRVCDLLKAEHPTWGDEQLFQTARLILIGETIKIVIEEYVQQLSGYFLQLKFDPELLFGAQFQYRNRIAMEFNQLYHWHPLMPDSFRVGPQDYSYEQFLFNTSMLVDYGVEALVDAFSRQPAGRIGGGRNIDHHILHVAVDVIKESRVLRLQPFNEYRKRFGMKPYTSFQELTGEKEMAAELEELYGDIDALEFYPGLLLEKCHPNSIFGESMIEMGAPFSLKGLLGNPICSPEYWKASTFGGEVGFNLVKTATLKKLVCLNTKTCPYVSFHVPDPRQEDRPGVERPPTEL
Method in brief: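 Colorimetric ovine COX inhibitor screening kit, run per the supplier's protocol. Each experiment was done at least four times and reported as mean ± SEM.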

[2] = target: ATP-dependent translocase ABCB1 (Homo sapiens, UniProt P08183); experiment: Inhibition of human recombinant P-glycoprotein after 40 mins by Pgp-Glo assay
ATP-dependent translocase ABCB1, sequence (P08183 whole entry): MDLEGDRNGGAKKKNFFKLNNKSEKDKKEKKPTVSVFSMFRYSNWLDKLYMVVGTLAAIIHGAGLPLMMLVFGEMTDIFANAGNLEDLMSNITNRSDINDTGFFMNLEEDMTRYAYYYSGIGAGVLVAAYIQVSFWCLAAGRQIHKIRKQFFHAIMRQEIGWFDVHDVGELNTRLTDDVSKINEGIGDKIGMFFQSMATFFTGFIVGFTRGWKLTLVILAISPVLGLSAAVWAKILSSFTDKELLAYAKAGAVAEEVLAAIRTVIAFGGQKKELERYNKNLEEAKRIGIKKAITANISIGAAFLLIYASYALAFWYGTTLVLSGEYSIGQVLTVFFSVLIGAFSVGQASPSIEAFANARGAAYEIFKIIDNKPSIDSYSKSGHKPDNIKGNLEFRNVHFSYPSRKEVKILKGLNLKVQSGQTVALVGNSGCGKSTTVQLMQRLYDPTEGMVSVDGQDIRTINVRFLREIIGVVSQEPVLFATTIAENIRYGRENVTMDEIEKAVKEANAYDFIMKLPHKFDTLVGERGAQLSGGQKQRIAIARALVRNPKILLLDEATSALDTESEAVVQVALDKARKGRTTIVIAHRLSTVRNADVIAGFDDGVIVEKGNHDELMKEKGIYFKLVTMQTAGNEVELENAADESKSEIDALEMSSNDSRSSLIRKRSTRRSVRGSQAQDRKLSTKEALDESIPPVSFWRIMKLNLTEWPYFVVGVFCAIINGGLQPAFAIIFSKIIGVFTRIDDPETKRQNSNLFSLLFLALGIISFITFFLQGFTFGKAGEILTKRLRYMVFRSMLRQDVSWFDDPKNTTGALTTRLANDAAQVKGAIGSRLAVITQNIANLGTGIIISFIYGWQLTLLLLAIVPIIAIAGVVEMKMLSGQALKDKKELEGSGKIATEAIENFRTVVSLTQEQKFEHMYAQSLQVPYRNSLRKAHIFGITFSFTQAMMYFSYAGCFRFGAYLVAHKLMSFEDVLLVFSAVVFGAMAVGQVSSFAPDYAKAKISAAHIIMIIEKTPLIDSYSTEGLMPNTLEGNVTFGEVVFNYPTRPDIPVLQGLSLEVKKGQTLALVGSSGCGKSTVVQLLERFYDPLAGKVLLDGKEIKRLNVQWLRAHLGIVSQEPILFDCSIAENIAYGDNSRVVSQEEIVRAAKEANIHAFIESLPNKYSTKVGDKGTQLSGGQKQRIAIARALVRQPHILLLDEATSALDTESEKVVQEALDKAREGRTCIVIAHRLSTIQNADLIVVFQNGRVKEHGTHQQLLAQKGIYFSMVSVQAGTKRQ
Method in brief: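 Recombinant human P-gp membranes were incubated with test compound (dilution series, 0.781–200 μM) and 5 mM MgATP at 37 °C for 40 min. ATP detection buffer was added and luminescence developed at room temperature for 20 min. IC50 was fitted to concentration–luminescence data by nonlinear least squares.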

[3] = target: Multidrug resistance-associated protein 1 (Homo sapiens, UniProt P33527); experiment: Inhibition of human MRP1 in human T98G cells assessed as potentiation of doxorubicin induced cytotoxicity at 50 uM pre-incubated for 2 hrs before doxorubicin addition and measured 4 days after doxorubicin exposure by MTT assay relative to untreated control; type: cell-based; conditions: 96 h
Multidrug resistance-associated protein 1, sequence (P33527 whole entry): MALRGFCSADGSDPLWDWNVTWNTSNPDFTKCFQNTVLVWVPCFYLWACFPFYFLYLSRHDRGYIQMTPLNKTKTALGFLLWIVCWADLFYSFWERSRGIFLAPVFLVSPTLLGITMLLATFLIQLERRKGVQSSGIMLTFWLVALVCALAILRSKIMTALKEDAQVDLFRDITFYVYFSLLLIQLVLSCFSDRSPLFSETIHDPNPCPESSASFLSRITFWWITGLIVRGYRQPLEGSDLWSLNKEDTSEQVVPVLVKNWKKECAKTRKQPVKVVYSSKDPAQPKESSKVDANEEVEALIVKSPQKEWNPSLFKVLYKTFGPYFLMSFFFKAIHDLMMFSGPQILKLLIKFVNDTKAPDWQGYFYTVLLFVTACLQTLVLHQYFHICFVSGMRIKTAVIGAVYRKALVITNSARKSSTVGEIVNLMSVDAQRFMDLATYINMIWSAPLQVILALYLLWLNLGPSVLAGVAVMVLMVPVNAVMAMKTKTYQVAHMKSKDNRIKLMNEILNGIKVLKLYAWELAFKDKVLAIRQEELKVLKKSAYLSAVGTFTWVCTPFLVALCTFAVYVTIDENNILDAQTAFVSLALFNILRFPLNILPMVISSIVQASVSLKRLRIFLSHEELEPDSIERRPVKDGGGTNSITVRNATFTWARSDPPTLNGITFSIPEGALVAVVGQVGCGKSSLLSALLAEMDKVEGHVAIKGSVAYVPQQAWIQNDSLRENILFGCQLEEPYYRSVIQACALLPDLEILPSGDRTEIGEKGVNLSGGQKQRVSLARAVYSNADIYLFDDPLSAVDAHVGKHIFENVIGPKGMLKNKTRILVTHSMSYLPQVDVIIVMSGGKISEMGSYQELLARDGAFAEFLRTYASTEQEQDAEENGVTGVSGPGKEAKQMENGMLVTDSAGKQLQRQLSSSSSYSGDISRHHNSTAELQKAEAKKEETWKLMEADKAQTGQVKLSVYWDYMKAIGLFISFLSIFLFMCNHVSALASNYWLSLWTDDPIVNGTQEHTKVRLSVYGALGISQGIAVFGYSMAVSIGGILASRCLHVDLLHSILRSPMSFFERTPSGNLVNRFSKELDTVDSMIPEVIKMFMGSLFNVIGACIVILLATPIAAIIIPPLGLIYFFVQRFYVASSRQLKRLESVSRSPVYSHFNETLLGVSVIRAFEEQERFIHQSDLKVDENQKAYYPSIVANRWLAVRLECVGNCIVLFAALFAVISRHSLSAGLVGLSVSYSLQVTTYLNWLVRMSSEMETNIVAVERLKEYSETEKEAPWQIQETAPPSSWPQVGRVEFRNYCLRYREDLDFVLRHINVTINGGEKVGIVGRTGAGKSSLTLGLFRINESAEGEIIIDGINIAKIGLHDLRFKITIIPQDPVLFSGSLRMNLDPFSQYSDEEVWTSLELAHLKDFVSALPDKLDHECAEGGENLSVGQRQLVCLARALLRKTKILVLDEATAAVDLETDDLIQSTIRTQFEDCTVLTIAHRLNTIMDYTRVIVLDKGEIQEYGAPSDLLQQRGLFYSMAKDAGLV

T98G = experiment: Cytotoxicity against human T98G cells assessed as inhibition of cell growth at 1 uM by MTT assay; type: functional; conditions: read-out: GI

| SMILES | IC50 [1] | IC50 [2] | inhibition (INH) [3] | inhibition of growth at 1 µM (T98G) |
| --- | --- | --- | --- | --- |
| O=C(O)Cc1c(-c2ccccc2)n(C(=O)c2ccc(Cl)cc2)c2ccccc12 | > 400 µM | 18 µM | Active | – |
| COc1cccc2c(CC(=O)O)c(C)n(C(=O)c3ccc(Cl)cc3)c12 | > 400 µM | 15 µM | Active | – |
| CCc1cccc2c(CC(=O)O)cn(C(=O)c3ccc(Cl)cc3)c12 | > 400 µM | 17 µM | Not Active | – |
| COc1cccc2c1C(=O)c1c(O)c3c(c(O)c1C2=O)C[C@@](O)(C(=O)CO)C[C@@H]3O[C@H]1C[C@H](N)[C@H](O)[C@H](C)O1 [DOXORUBICIN] | – | – | – | 40% |
| COc1ccc2c(c1)c(CC(=O)O)c(C)n2C(=O)c1ccc(Cl)cc1 [INDOMETHACIN] | – | 32 µM and 28 µM | – | – |

Now from value to compound, other results behind:

| IC50 [1] | IC50 [2] | SMILES | inhibition (INH) [3] | inhibition of growth at 1 µM (T98G) |
| --- | --- | --- | --- | --- |
| 0.01 µM | 20 µM | Cc1c(CC(=O)O)c2ccccc2n1C(=O)c1ccc(Cl)cc1 | – | – |
| > 400 µM | 20 µM | CCc1c(CC(=O)O)c2ccccc2n1C(=O)c1ccc(Cl)cc1 | Active | – |
| > 200 µM | 9.8 µM | COc1ccc2c(CC(=O)O)c(C)n(C(=O)c3ccc(Cl)cc3)c2c1 | – | – |
